Sampled rows, rich in hits. Any-hit rate of the full collection: about 2.3%.
PAX8 reporter: PAX8 transcriptional activity inhibition; RMG-I TPO-luciferase reporter, SteadyGlo, 24 h; inhibition, % at 12.6 µM; hit rate 1.2% among 360,000;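 active = mean replicate inhibition at least 60% with every replicate also reaching 60%; inconclusive = only one of the two criteria is met; inactive = mean below 60% and not all replicates reaching 60%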;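 also: luciferase light reporting Pax8 driven TPO promoter activity; plate controls were median of neutral control wells for no effect and mitoxantrone controls for full effect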
FN deposition inh: fibronectin deposition inhibition | inhibition, % at 12.6 µM | AH1F fibroblasts, Alexa488-fibronectin deposition fluorescence, overnight | hit rate 0.086% among 350,000;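 active = mean inhibition across replicates of 30% or more, regardless of how many single replicates reach that level; inconclusive = mean under 30% yet at least half of replicates reach 30%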;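 also: positive control wells lacked labelled fibronectin entirely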
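Assay system: AH1F fibroblasts / Quantity: 10000 cells per well / Medium: DMEM plus 2% serum, read in PBS / Reagent: labelled fibronectin 24 nM / Dosing: single dose, pinned / Times: 1 h cell attachment, overnight exposure to compound and label / Signal: fluorescence, ex 485 nm, em 525 nm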
HIV Env fusion: HIV envelope-mediated fusion inhibition. HeLa-JRFL Env/CEM21 cell fusion, luciferase. inhibition, % at 12.3 µM. hit rate 1.1% among 360,000. AID 651610;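 active = mean replicate inhibition score of at least 50 and every replicate individually at or above 50; inconclusive = only one of the two criteria met; inactive = mean below 50 and not all replicates reaching 50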;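 also: 0% = plate neutral controls and 100% = maraviroc near 300 nM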
PGC1a acetyl inh: lowers PGC1a acetylation signal in U2OS cells; AlphaScreen anti-acetyl-lysine; with virally co-expressed GCN5 acetyltransferase; hit rate 0.17% among 350,000; inhibition, % at 15.6 µM;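 active = every replicate shows inhibition of at least 40%; inconclusive = mean inhibition at least 40% but some replicate below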;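 also: 0% = neutral control wells and 100% = positive control wells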
EWS-Fli inh: blocks EWS/Fli oncoprotein-driven transcription; A673 NR0B1-luciferase reporter, viability-normalised; inhibition, % at 12.6 µM; hit rate 0.67% among 350,000; AID 651661;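 active = mean inhibition of at least 50% after viability correction, with every replicate also passing that limit; inconclusive = mean reaches 50% but only one of two replicates passes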;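 also: firefly luciferase signal divided by Alamar Blue viability fluorescence both relative to DMSO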
F508del corr: CFTR F508del correction in bronchial cells; AID 720511; hit rate 0.36% among 350,000; activity (quench increase), % at 7.58 µM; CFBE cells, YFP halide quenching; stimulated with forskolin plus potentiator P3; % fluorescence drop versus neutral controls;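 active = mean added fluorescence quench of at least 8% versus neutral control, with both replicates also reaching 8%; inconclusive = only one of the mean or replicate conditions met; inactive = mean below 8% and not both replicates reaching 8%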;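 also: cells transiently co-express mutant CFTR-F508del with the halide-sensitive YFP; corrector assay measuring rescue of mutant channel to the surface after 24 h compound exposure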
* marks the source's active call; other numbers are inactive results; ? = inconclusive; . = not tested or not shown; [ ] = remark or other dose.

SMILES	PAX8 reporter	FN deposition inh	HIV Env fusion	PGC1a acetyl inh	EWS-Fli inh	F508del corr
C[C@H](CO)N1C[C@H](C)[C@@H](CN(C)Cc2ccc(C(F)(F)F)cc2)Oc2ccc(NC(=O)Nc3ccc(C(F)(F)F)cc3)cc2CC1=O	56.6	.	58.4*[16.7 µM]	1.0	8.6	-1.6
COc1cc(/C=N/NS(=O)(=O)c2ccc(C)cc2)ccc1OCc1ccc(C(=O)O)cc1	99.6*	13.2	72.4*	.	.	.
Cc1cccc(C(=O)Oc2ccc(/C=N/NC(=O)c3ccccc3O)cc2)c1	104.0*	1.9	.	-4.7	-6.2	-0.9
Cc1ccc(NC(=O)Nc2ccc(C(=O)N3CCOCC3)cc2)cc1	-2.6	-4.0	-9.5	14.5	.	.
C[C@@H]1CCCCO[C@H](CN(C)C(=O)Nc2ccc(F)cc2)[C@H](C)CN([C@@H](C)CO)C(=O)c2cc(NC(=O)Nc3cccc4ccccc34)ccc2O1	10.8	-7.0	4.6[16.7 µM]	-7.9	-0.2	2.5
COc1ccc(S(=O)(=O)N[C@@H]2CC[C@H](CC(=O)O)O[C@H]2CO)cc1	-3.5	6.1	5.8[16.7 µM]	-15.0	-0.9	-1.2
N#Cc1cc2cc3c(cc2nc1SCC(=O)N1CCOCC1)OCCO3	-199.2	-4.1	-29.1	.	56.6*	0.2
CCC(C)[C@@H](CN(N=O)[C@@H](Cc1ccccc1)CN(C)N=O)N(CCc1ccccc1)N=O (stereo partly specified)	.	.	.	-10.8	.	.
CN(Cc1ccccc1)Cc1c(O)ccc2ccccc12	2.2	-2.5	-15.6	.	12.3	2.2
N#Cc1ccc(-c2ccc(C3[C@@H]4CN(C(=O)C5CCCC5)C[C@H]3N4)cc2)cc1 (stereo partly specified)	.	1.5	.	10.3	2.9	1.0
COCCn1c(C)cc(C(=O)CSc2nnc(C)s2)c1C	75.4*	2.0	63.0*	8.0	.	.
O=C(Nc1cc(C(F)(F)F)ccc1N1CCOCC1)C1=NN(c2ccccc2)C(=O)CC1	80.4*	0.4	-3.0	.	.	0.8
Cc1cc(C)cc(NS(=O)(=O)c2ccc(-c3cnc(C4CC4)o3)cc2)c1	74.7*	-18.5	-33.4	-15.3	.	1.5
CCOc1ccc(OCc2cccc(C(=O)O)c2)cc1	.	.	.	0.7	88.1*	2.1
COc1ccc(S(=O)(=O)N(C)C[C@H]2Oc3ccc(NC(=O)Cc4cn(C)c5ccccc45)cc3CC(=O)N([C@H](C)CO)C[C@@H]2C)cc1	.	.	-11.8[16.7 µM]	5.1	12.9	0.4
COc1ccc2c3c(n(C)c2c1)[C@H](CO)N(S(C)(=O)=O)CC31CCN(C(=O)CN(C)C)CC1	.	.	.	-4.9	-3.8	-1.3
CCN(CC)CCNC(=O)c1ccc(N2CCCCC2)c(NS(=O)(=O)c2ccc(C)cc2)c1	.	.	.	-3.3	.	.
Nc1nn(-c2ccccc2)nc1C(=O)OCc1ccccc1F	.	.	.	4.4	.	.
CN(C)S(=O)(=O)c1ccc(C(=O)Nc2nc(-c3cccs3)cs2)cc1	19.6	9.9	76.4*	44.1	-1.5	3.1
COc1cc(-c2cnc3c(NC=O)cc(-c4cccc(C(F)(F)F)c4)cn23)cc(OC)c1OC	21.4	0.4	18.0	-2.1	21.0	8.7*
CN(C)CCCn1c(SCC(=O)N2c3ccccc3Sc3ccccc32)nc2ccccc2c1=O	4.5	-2.3	-2.1	-10.7	54.5*	.
O=C(Nc1nc(-c2ccccn2)cs1)c1ccccc1-n1cnnn1	59.2	3.5	13.1	43.0*	-2.6	-3.6
CCSc1cc(C)nc2c(-c3ccccc3)c(C)nn12	.	.	-32.7	-3.9	.	.
CC=Cc1ccc2n(c1=O)C[C@H]1[C@H](CO)[C@@H](C(=O)N[C@@H](C)c3ccccc3)[C@@H]2N1CC (mixture of isomers)	.	.	-6.7[16.7 µM]	.	-10.3	.
O=C1NCCOCc2cn(nn2)CC[C@H]1Cc1ccccc1	.	-1.2	.	.	.	.
SMILES	PAX8 reporter	FN deposition inh	HIV Env fusion	PGC1a acetyl inh	EWS-Fli inh	F508del corr
CC1(C)NC(=O)N(CC(O)COc2ccccc2-c2ccccc2)C1=O (stereo unspecified)	3.0	7.2	-72.7	0.0	.	.
CC(=O)c1c(C)[nH]c(C(=O)OCC(=O)Nc2ccc(Cl)c(S(=O)(=O)N(C)C)c2)c1C	33.4	2.1	78.8*	-6.4	16.3	-2.1
O=C(CSc1nnc(NC(=O)c2ccc(S(=O)(=O)N3CCOCC3)cc2)s1)Nc1ccccc1C(F)(F)F	69.1*	-1.9	.	-0.5	0.8	1.3
COc1ccc(CN2C(=O)C(C)Nc3ncnc(N4CCN(c5ccccc5)CC4)c32)cc1 (stereo unspecified)	-9.3	2.4	-8.0	-9.0	-4.3	4.5
O=C1OC(CN(Cc2ccccc2)Cc2ccccc2)CN1N=Cc1ccc([N+](=O)[O-])o1 (stereo unspecified)	28.0	0.8	82.5*	-54.7	18.9	-1.1
Cn1nnnc1Sc1ncnc2scc(-c3ccc[nH]3)c12	99.1*	8.1	-11.6	-90.7	-16.2	-3.3
CN(CC(=O)NCCc1ccc(S(N)(=O)=O)cc1)CC(=O)Nc1ccc(Cl)c(C(F)(F)F)c1	23.0	2.2	93.5*	.	7.8	12.8*
COC1=CC(=O)C=C(OC)C1=O	78.0*	-1.3	-41.1	-106.9	62.9*	-0.1
COCC(=O)Nc1ccc2c(c1)[C@@H]1C[C@H](CC(=O)NCc3ccccc3OC)O[C@H](CO)[C@@H]1O2	.	-1.5	.	-1.1	-0.8	4.8
CCc1nc2ccc(C(=O)Nc3cc(-c4ccccc4)ccc3OC)cn2c1N(CC)CCN(C)C	18.7	1.3	5.0	.	32.8	-1.3
Cc1ccc(N2CC(C(=O)N(C)CC(=O)Nc3ccc(Cl)c(C(F)(F)F)c3)CC2=O)cc1 (stereo unspecified)	25.0	4.7	31.4	.	8.6	9.2*
C[C@@H]1CN([C@H](C)CO)C(=O)Cc2cc(NC(=O)Nc3ccc(C(F)(F)F)cc3)ccc2O[C@H]1CN(C)Cc1ccc(Oc2ccccc2)cc1	-11.0	.	11.9[16.7 µM]	-3.2	-9.3	2.6
COC(=O)c1[nH]c2c(c1C)C(=O)CC(c1cc(OC)ccc1OC)C2 (stereo unspecified)	20.9	-20.9	-105.1	-8.2	54.2*	3.6
CCOC(=O)N1CCN(c2ncnc3c2[nH]c2ccc(F)cc23)CC1	33.5	-1.9	63.9*	.	.	.
C[C@@H]1CCCCO[C@@H](CN(C)C(=O)Cc2ccccc2)[C@H](C)CN([C@@H](C)CO)C(=O)c2cc(NC(=O)Nc3ccccc3)ccc2O1	10.2	7.3	-27.7[16.7 µM]	24.9	2.4	0.5
COc1ccc(-c2cc(NC=O)c3ncc(-c4cccc(C(F)(F)F)c4)n3c2)c(OC)c1	14.8	4.9	15.5	3.8	31.6	-0.3
CCCC(=O)Nc1ccc2c(c1)nc(CN1CCN(C(=O)OCC)CC1)n2CC	24.7	0.7	1.4	.	46.7	12.4*
C[C@H]1CCCCO[C@@H](CN(C)C(=O)Nc2ccc(F)cc2)[C@@H](C)CN([C@@H](C)CO)C(=O)c2cc(NS(C)(=O)=O)ccc2O1	0.4	.	-3.4[16.7 µM]	-3.4	1.6	3.1
CN(C)CCCNc1c2ccccc2nc2ccccc12	10.1	-8.8	-83.7	25.5	47.9	18.2*
Nc1ncc(Br)cc1S(=O)(=O)NCCC(=O)Nc1cccc(Cl)c1	.	.	59.3*	.	.	.
C[C@@H]1CN([C@H](C)CO)S(=O)(=O)c2ccc(C#Cc3ccncc3)cc2O[C@H]1CN(C)C(=O)C1CCCCC1	78.4*	.	7.8[16.7 µM]	-21.1	15.2	1.4

Compound activity deposited in PubChem BioAssay by Broad Institute.
